Insulin prom inh = inhibitors of insulin promoter-driven GFP, primary screen, imaging, TRM-6 cells (human fetal islet line), eGFP reporter, cell count | AID 1273, 2008 | inhibition, % at 2 µM | actives 0.9% (n = 130,000) | reporter expression induced with tamoxifen;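 active means inhibition above the mean plus 3 SD, with well images judged a real hit on visual review, cut at about 60% in these data, passing the limit was not always enough; inconclusive means inhibition over the cutoff but images rejected on review; inactive means inhibition not above the cutoff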
Yeast lifespan up = compounds extending yeast replicative lifespan, primary screen, S. cerevisiae, OD615; actives 0.68% (n = 130,000); AID 775, 2007; inhibition of the nicotinamide effect, % at 10 µM; S. cerevisiae growth with nicotinamide; deaD strain in restrictive glucose medium;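 active means inhibition above a set limit, placed 3 SD over the median of all compounds, cut at about 26% in these data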;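 further: 0% = nicotinamide-treated wells and 100% = cells grown without nicotinamide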
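Test system – modified budding yeast, DeaD strain · Compound – single dose 10 µM compound, 0.25% DMSO · Times – culture preincubation 4 h, compound exposure 48 h, both 30 °C · Detection – optical density (absorbance) at 615 nm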
HMGR II inh = inhibitors of E. faecalis class II HMGR, primary screen, biochemical, Enterococcus faecalis | purified E. faecalis HMGR, NADPH absorbance 340 nm kinetic | inhibition, % at 10 µM | actives 0.41% (n = 190,000) | AID 1066, 2008;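 active means inhibition above a set limit, the median over all tested compounds plus 3 SD, cut at about 9.5% in these data; inconclusive means no clear call, values can overlap the other calls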;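 further: enzyme runs in reverse so mevalonate oxidation gives rising NADPH absorbance; 0% = complete reaction with DMSO and 100% = background rate lacking mevalonate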
RAM network inh = inhibitors of the yeast RAM network, primary screen, dse1pr::URA3 reporter, 5-FOA selection; actives 1.8% (n = 190,000); inhibition, % at 50 µM; S. cerevisiae dse1pr::URA3 reporter, 5-FOA growth OD615, 2 d; analog-sensitive cbk1-as2 kinase mutant strain; AID 868, 2007;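 active means inhibition above a set limit, 3 SD over mean compound inhibition, cut at about 8.4% in these data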;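 further: 0% = DMSO-only wells with no growth and 100% = 10 µM 1-NA-PP1 full growth; inhibition rescues growth on 5-FOA so higher OD means more RAM inhibition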
BB579 growth dn = growth inhibitors of yeast BB579 in restrictive medium, primary screen, yeast lifespan-shortening project, S. cerevisiae; OD615, 48 h; inhibition, % at 10 µM; actives 0.51% (n = 140,000); AID 804, 2007;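 active means inhibition above a set limit, 3 SD over the mean compound inhibition, cut at about 44% in these data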
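Material: Saccharomyces cerevisiae DeaD strain BB579, replicative lifespan model yeast; buffer or medium: CSMM-D restrictive synthetic medium containing dextrose (glucose); compound: 10 µM single dose, DMSO 0.25%; timing: 48 h compound exposure at 30 °C after 4 h preincubation; signal: turbidity as optical density at 615 nm; benchmarks: positive control amphotericin B 10 µg/mL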
Numbers without * were called inactive; u = inconclusive; x = not tested or not shown. Most compounds without a hit are left out; they make up all but 3.7% or so of the library.

SMILES | Insulin prom inh | Yeast lifespan up | HMGR II inh | RAM network inh | BB579 growth dn
CC1=C(/C=N/Nc2ccc([N+](=O)[O-])cc2[N+](=O)[O-])C(C)(C)CCC1 | -19 | -6 | -7 | 5 | -9
COc1cc(-c2nnc(COc3ccc4ccccc4c3)o2)cc(OC)c1OC | -53 | -8 | 2 | 9.4* | -37
CC(C)(C)c1nn2cnnc2n(/N=C/c2ccc(O)cc2)c1=O | -23 | -1 | -3 | 2 | -42
O=C(c1ccco1)N(Cc1ccc([N+](=O)[O-])cc1)c1ccc(Br)cc1 | 10 | 3 | -3 | 8.4* | -37
OCC1(Cc2ccccc2)CCN(Cc2ccc(C(F)(F)F)cc2)CC1 | x | x | -2 | 1 | x
Cc1ccc2cc3c(N)c(C(=O)Nc4c(C)[nH]c(=O)[nH]c4=O)sc3nc2c1 | x | 2 | -3 | 9.5* | -22
O=C(CN(c1ccc(F)cc1)S(=O)(=O)c1ccccc1)NCCSC1CCCCC1 | 29 | 1 | 3 | 3 | -11
CCC(C)NC(=O)CSc1nc2ccsc2c(=O)n1-c1ccc(OC)cc1 (stereo not given) | -32 | 3 | -3 | 3 | -14
O=C(Nc1ccc(N2C(=O)C3C4C=CC(C4)C3C2=O)cc1Cl)c1cccs1 (stereo not given) | x | x | 4 | 9.8* | x
COc1ccc(/C=C(/C(=O)c2ccc(Cl)cc2Cl)n2cncn2)cc1 | x | 43* | 0 | -2 | -12
CC(/C=C1\SC(=S)N(NC(=O)c2ccc(C)cc2)C1=O)=C\c1ccccc1 | x | -15 | -1 | 6 | -15
COc1ccc(-n2cc3c(-c4cccc(Br)c4)nnc(C)c3n2)cc1 | -11 | -3 | -1 | 11* | -17
NS(=O)(=O)c1ccc(CCNC(=O)Nc2ccc(Cl)c(Cl)c2)cc1 | x | -7 | -6 | 11* | -58
Cc1ccc2cc(CCNS(=O)(=O)c3ccc(F)cc3)c(=O)[nH]c2c1 | 30 | -5 | -1 | 2 | 4
CN(CC(=O)N1CCCCC1)S(=O)(=O)c1cccc2cccnc12 | 86* | -1 | 2 | 1 | -38
COc1cc(/C=C2/C(=O)ON=C2c2ccccc2)ccc1O | 0 | 12 | -3 | 0 | 86*
Cc1ccc(NC(=O)COC(=O)C2CC2(Cl)Cl)cc1C (stereo not given) | -43 | x | -8 | 0 | x
CCOC(=O)c1c2c3c(cccc3[nH]c1=O)C(=O)c1ccccc1-2 | x | x | -7 | 3 | x
CCc1nc2cc([N+](=O)[O-])c([N+](=O)[O-])cc2[nH]1 | 75* | 5 | 0 | 3 | 0
O=C1OC2CC3CC1CC(O)(C3)C2 (stereo not given) | 86* | -16 | -8 | 3 | -15
COC(=O)c1sccc1NC(=S)N1CCN(c2cc(C)ccc2C)CC1 | -45 | -3 | 2 | 5 | -54
CC/C(C)=N/Nc1cccc([N+](=O)[O-])c1 | x | -9 | -2 | 0 | 98*
Cc1c(NC2(c3nnnn3-c3ccc(Br)cc3)CCCCC2)c(=O)n(-c2ccccc2)n1C | 58 | -6 | 23* | 0 | -31
CCOC(=O)C1CC(c2ccc(Cl)cc2)=NNC1=O (stereo not given) | -50 | x | -2 | 1 | x
Cc1ccc(C(=O)N(c2ccccc2)C2CC(C)N(C(=O)c3ccco3)c3ccccc32)cc1 (stereo not given) | -3 | 34* | -6 | 3 | -12
SMILES | Insulin prom inh | Yeast lifespan up | HMGR II inh | RAM network inh | BB579 growth dn
N#Cc1c(-c2ccccc2)nc(SCC(=O)Nc2nnc(C(F)(F)F)s2)[nH]c1=O | 25 | x | 13* | 2 | x
CCCCCC[n+]1c(-c2ccc(Cl)cc2Cl)csc1Nc1ccccc1 | x | 3 | 1 | 9.0* | -30
COc1ccc(Cc2n[nH]c(=S)n2Cc2ccccc2)cc1Cl | 11 | x | -5 | 0 | x
CCCCN(C)S(=O)(=O)c1cc(Br)cc2c1N(C(=O)C1CC1)CC2 | x | 14 | -4 | 9.2* | -28
CCOC(=O)N1CCC(NC(=O)c2cc(C(=O)Nc3ccc(S(=O)(=O)N4CCOCC4)cc3)ccc2CO)CC1 | -6 | x | -1 | 4 | x
O=C(/C=C/c1cccs1)c1ccc(NC(=O)c2ccccc2F)cc1 | x | -3 | 18* | 5 | -3
O=[N+]([O-])c1ccc2nc(SCc3ccccc3Cl)sc2c1 | x | -12 | 0 | 9.6* | -28
COc1nccnc1NS(=O)(=O)c1ccc(N=Cc2c(C)[nH]n(-c3ccccc3)c2=O)cc1 | 14 | 2 | 5 | 5 | -43
CC(C)(C)C(=O)NC(=S)NCc1ccccc1 | -15 | -2 | -5 | 1 | 4
COc1ccc(-n2c(SCC(=O)NC3CCCCC3)nc3ccsc3c2=O)cc1 | -3 | 1 | -2 | 9.1* | -35
CCOC(=O)c1cc(-c2ccccc2)sc1NC(=O)CSc1nnnn1C | x | -8 | 2 | 8.4* | -92

Source: PubChem
